CSN inh: CSN deneddylation inhibition; Q92905; Purified CSN, SCF-Nedd8-OG deneddylation, fluorescence polarization; inhibition, % at 12.5 µM; hit rate 0.38% among 360,000;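 active means pattern-corrected inhibition above about 35%, with an unprinted fluorescence ratio check between 0.5 and 1.5, limit read from the data, passing the limit was not always enough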;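 further: 0% = enzyme with substrate and 100% = substrate without enzyme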
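Test system: Human Csn5 produced in HEK293T cells | Compound: 12.5 µM single point | Times: 90 min, room temperature | Signal: Fluorescence polarization readout | Read-out basis: % inhibition of substrate cleavage by Csn5 | Controls: no-enzyme wells high, enzyme-with-substrate wells low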
IDE inh: cellular human IDE inhibition | HEK cells, FAbetaB cleavage, fluorescence polarization | inhibition, % at 5.59 µM | P14735 | hit rate 0.41% among 320,000 | AID 434962;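 active means percent inhibition above the average of all tested compounds plus 3 SD, set per screening campaign, cut at about 16% in these data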;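 further: IDE supplied by intact live HEK cells; FP after avidin binding of uncleaved biotin substrate so inhibition keeps polarization high; 0% = DMSO wells and 100% = 60 µM reference IDE inhibitor Ii1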
TPT1 inh: inhibitors of Candida albicans tRNA 2'-phosphotransferase TPT1; recombinant caTPT1, FP RNA substrate dephosphorylation; inhibition, % at 5 µM; hit rate 0.81% among 300,000; AID 1962;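 active means inhibition above the mean of all tested compounds plus 3 SD, set per screening campaign, cut at about 24% in these data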;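 further: plate controls were DMSO alone for no effect and ferristatin control at 100 nM for full effect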
IDE cell activ: boosts human insulin-degrading enzyme activity in HEK cells; activation, % at 5.96 µM; AID 493087; FAbeta-B cleavage, fluorescence polarization; 0% vehicle, 100% cell-free pure enzyme wells; hit rate 0.073% among 340,000; P14735;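 active means activation above the mean of all tested compounds plus 3 SD, set per screening campaign, cut at about 17% in these data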
Tb MetRS inh: blocks T. brucei methionyl-tRNA synthetase activity | purified T. brucei MetRS, ATP depletion, Kinase-Glo luminescence | inhibition, % at 11.9 µM | hit rate 0.4% among 360,000;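 active means inhibition above a per-plate cutoff of the control wells' mean inhibition plus 3 SD, cut at about 5.5% in these data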;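 further: 0% = DMSO wells median and 100% = median of wells with control inhibitor compound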
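Assay system: T. brucei methionyl-tRNA synthetase, purified | Medium: HEPES buffer with MgCl2, KCl, DTT, spermine, BSA, pyrophosphatase | Compound: 11.9 µM single point | Incubation: 15 min enzyme-compound preincubation, 2 h reaction, 10 min detection, 25 °C | Measured by: Kinase-Glo luciferase luminescence reporting remaining unconsumed ATP | Measure: % inhibition normalized to control-well medians | Replication: Singlicate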
HNF4A DNA FP: change in binding of human HNF4 alpha to DNA. hit rate 0.3% among 360,000. AID 1224865. activity change, % at 10 µM. P41235. HNF4a-FITC DNA binding, fluorescence polarization, 1 h; in the data active means activity change above about 30%, passing the limit was not always enough
Target sequence (P41235 whole entry, looked up): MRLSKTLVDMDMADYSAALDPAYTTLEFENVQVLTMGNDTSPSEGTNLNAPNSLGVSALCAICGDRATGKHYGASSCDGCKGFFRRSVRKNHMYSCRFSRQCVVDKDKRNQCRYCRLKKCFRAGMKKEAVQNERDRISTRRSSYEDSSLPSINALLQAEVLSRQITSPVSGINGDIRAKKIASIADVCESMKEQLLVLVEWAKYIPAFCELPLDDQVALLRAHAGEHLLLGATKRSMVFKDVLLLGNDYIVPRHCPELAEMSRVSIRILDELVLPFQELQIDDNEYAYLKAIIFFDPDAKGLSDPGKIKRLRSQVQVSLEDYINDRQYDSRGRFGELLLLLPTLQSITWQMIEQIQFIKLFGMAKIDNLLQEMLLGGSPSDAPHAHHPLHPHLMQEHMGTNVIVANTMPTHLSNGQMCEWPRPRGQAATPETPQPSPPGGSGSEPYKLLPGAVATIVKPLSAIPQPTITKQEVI
caTPT1 confirm: TPT1 (C. albicans) inhibition, confirmation. shares compounds with TPT1 inh. inhibition, % at 5 µM. recombinant caTPT1, fluorescence polarization, RNase T1 coupled. AID 2149. hit rate 74% among 2,400;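 active means inhibition above the primary screen limit, the mean inhibition of all tested compounds plus 3 SD, cut at about 25% in these data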
RNase T1 counter: RNase T1 inhibition in TPT1 counter-screen; shares compounds with TPT1 inh; RNase T1 cleavage, fluorescence polarization, 1536-well; inhibition, % at 5 µM; hit rate 83% among 2,400; AID 2153;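 active means inhibition above the solvent-only control well mean plus 3 SD, limit set per screening run, cut at about 23% in these data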;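 further: plate controls were DMSO wells with enzyme for no effect and wells without RNase T1 for full effect; inhibitors block cleavage so intact labeled substrate keeps polarization high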
An asterisk follows results filed as active; nt = no result shown. Sampled rows, rich in hits. Any-hit rate of the full collection: about 1.7%.

SMILES	CSN inh	IDE inh	TPT1 inh	IDE cell activ	Tb MetRS inh	HNF4A DNA FP	caTPT1 confirm	RNase T1 counter
CCOc1cc(/C=C2\C(=O)ON=C2c2ccccc2)cc(Br)c1O	6	4	40*	-10	-1	5	137*	138*
CCOC(=O)/C=C1/SCC(=O)N1Cc1ccc(Br)cc1	2	nt	nt	1	0	1	nt	nt
CN1CCc2c(sc(NC(=O)c3ccc(S(=O)(=O)N4CCOCC4)cc3)c2C(N)=O)C1	17	2	90*	-2	0	48*	101*	111*
O=C(Nc1sc2c(c1C(=O)O)CCC2)c1ccco1	-3	-3	-1	6	0	-5	nt	nt
N#CC1=C(N)OC2=C(CC/C2=C\c2ccc(F)cc2)C1c1ccc(F)cc1 (stereo not given)	nt	2	103*	nt	nt	nt	95*	102*
COc1ccc(NC(=O)Nc2ccc(Cc3ccncc3)cc2)c(OC)c1	-18	-1	4	0	0	-1	nt	nt
CNC(=O)c1c(NC(=O)c2ccc(S(=O)(=O)N3CCCc4ccccc43)cc2)sc2c1CCN(C)C2	5	1	103*	-4	-1	32*	79*	88*
CCOc1ccc(C2C(C#N)=C(N)SC(N)=C2C#N)cc1OCC	124	10	126*	-13	0	139	132*	128*
Cc1cc(C)n(/N=C/c2c[nH]c3ccccc23)c(=O)c1C#N	1	-3	-2	1	0	0	nt	nt
Cc1cccc(N2CCN(C(=O)c3[nH]c(C(F)(F)F)nc3-c3ccccc3)CC2)c1C	4	nt	nt	nt	0	1	nt	nt
CC(C)N(C(=O)CSc1nc2ccccc2c(=O)[nH]1)C(C)C	4	-3	0	0	0	0	nt	nt
COc1ccc(C(=O)NC(=S)NNC(=O)c2cnccn2)cc1	0	-1	2	2	0	0	nt	nt
Cc1nc2cc(NCc3ccccc3O)ccc2n1Cc1ccccc1	6	0	-1	12	0	0	nt	nt
O=C1CC(=O)N(CCc2ccc(F)cc2)C(=O)N1	13	4	39*	1	-1	11	31*	40*
COCCNC(=O)/C(C#N)=C/c1ccc(OC(=O)c2cccs2)c(OC)c1	-5	nt	nt	-1	-1	-2	nt	nt
CCOC(=O)C1(C)CCCN(C(=O)c2ccc3c(c2)OCO3)C1 (stereo not given)	-4	nt	nt	nt	0	-1	nt	nt
CCOC(=O)c1sc2cc([N+](=O)[O-])cc(SCC(C)C)c2c1N	20	4	32*	3	-1	25	35*	46*
COc1ccc(Cc2c(-c3ccc(F)cc3)nc3cc(C)c(Br)c(C)n23)c(C)c1	1	nt	nt	nt	0	2	nt	nt
Cc1cc(N/N=C/c2ccc([N+](=O)[O-])o2)nc2ccccc12	29	15	49*	-7	0	21	50*	64*
CCOc1ccccc1C1C(C#N)=C(N)SC(N)=C1C#N	42	3	82*	-7	0	104	56*	67*
Cn1ccnc1SCC(=O)c1cc2ccccc2o1	5	11	61*	-3	0	15	29*	41*
O=C1Nc2cc(C(=O)N3CCN(c4ccccc4F)CC3)ccc2NC1CSCc1ccccc1F (stereo not given)	nt	8	134*	nt	nt	nt	91*	99*
COc1cc(/C=C/C(=O)OCC(=O)c2ccc3c(c2)NC(=O)CO3)ccc1OC(F)F	3	-2	nt	-3	0	8	nt	nt
CN1CCc2c(sc(/N=C/c3cc(Cl)ccc3O)c2C#N)C1	23	1	27*	-5	-1	20	28*	38*
